Measured values of several laboratories.
Protocols differ between the studies behind these lines. Converted amounts (≈) assume the structure as drawn.

| SMILES | target or system | assay | test system | conditions | measurement | result |
| --- | --- | --- | --- | --- | --- | --- |
| CC[C@@]1(O)C(=O)OCc2c1cc1n(c2=O)Cc2cc3ccccc3nc2-1 | SNB-19 | cell growth or viability, SRB | – | 48 h | IC50 | 52.9 µM |
| CC[C@H](C)[C@@H]([C@@H](CC(=O)N1CCC[C@H]1[C@H](OC)[C@@H](C)C(=O)N[C@H](C)[C@@H](O)c1ccccc1)OC)N(C)C(=O)[C@@H](NC(=O)[C@@H](NC)C(C)C)C(C)C | Daudi | cell growth or viability, CCK-8 | – | – | IC50 | 0.00185 µM |
| O=C1CCP(=S)(c2ccccc2)CC1 | HaCaT | cell growth or viability, MTT | – | 72 h | IC50 | 14.2 µM |
| CC[C@H](C)C[C@H](C)CCCCCCCCC(=O)N[C@H]1C[C@@H](O)[C@@H](NCCN)NC(=O)[C@@H]2[C@@H](O)CCN2C(=O)[C@H]([C@H](O)CCN)NC(=O)[C@H]([C@H](O)[C@@H](O)c2ccc(O)cc2)NC(=O)[C@@H]2C[C@@H](O)CN2C(=O)[C@H]([C@@H](C)O)NC1=O | Nakaseomyces glabratus | microbial growth, broth dilution | ATCC15126 | 48 h | MIC | 0.25 µg/mL (≈ 0.229 µM) |
| C#Cc1ccc(C=NNC(=O)c2ccc(Br)cc2)c(O)c1 | Cryptococcus neoformans | microbial growth, broth dilution | – | pH 7.4 | MIC80 | 0.03 µg/mL (≈ 0.0874 µM) |
| COc1cnc(OC)n2nc(NS(=O)(=O)c3c(OCC(F)F)cccc3C(F)(F)F)nc12 | HaCaT | cell growth or viability, CCK-8 | – | 6.25 µM, 72 h | inhibition | 0.85% |
| C#Cc1ccc(C=NNC(=O)c2cc(Br)cc(Br)c2O)c(O)c1 | Cryptococcus neoformans | microbial growth, broth dilution | – | pH 7.4 | MIC80 | 0.03 µg/mL (≈ 0.0685 µM) |
| N.N.[Cl][Pt][Cl] | OCI-LY19 | cell growth or viability, ATP luminescence | – | 10 µM, 72 h | inhibition | 100% |
| O=C1CCc2cc(-c3cccc(OC(=O)[C@H]4[C@H](c5ccccc5)[C@@H](C(=O)O)[C@H]4c4ccccc4)c3)ccc2N1 | WI-38 | cell growth or viability, MTT | – | – | IC50 | 77 µM |
| C#Cc1cccc(C=NNC(=O)c2ccc(Br)c(Br)c2)c1O | Cryptococcus neoformans | microbial killing | – | – | MFC | 0.12 µg/mL (≈ 0.284 µM) |
| N.N.[Cl][Pt][Cl] | HaCaT | cell growth or viability, MTT | – | 72 h | IC50 | 6.3 µM |
| C#Cc1ccc(C(=O)NN=Cc2c(O)cccc2C#C)cc1 | Cryptococcus neoformans | microbial growth, broth dilution | – | pH 7.4 | MIC80 | 0.015 µg/mL (≈ 0.052 µM) |
| O=C1CCP(c2ccccc2)CC1 | HaCaT | cell growth or viability, MTT | – | 72 h | IC50 | 73.3 µM |
